Where “and” joins values, the source holds several entries; their conditions need not be identical. Identical values can stand only once. Calls of active or inactive are those of the source. No cut-off for these calls is given here.
Experiments:
[1] = biological target: T1, Mineralocorticoid receptor (Rattus norvegicus) (UniProt P22199); assay: Relative binding affinity against mineralocorticoid receptor of rat kidney at 25 degree Centigrade
T1 sequence (whole entry): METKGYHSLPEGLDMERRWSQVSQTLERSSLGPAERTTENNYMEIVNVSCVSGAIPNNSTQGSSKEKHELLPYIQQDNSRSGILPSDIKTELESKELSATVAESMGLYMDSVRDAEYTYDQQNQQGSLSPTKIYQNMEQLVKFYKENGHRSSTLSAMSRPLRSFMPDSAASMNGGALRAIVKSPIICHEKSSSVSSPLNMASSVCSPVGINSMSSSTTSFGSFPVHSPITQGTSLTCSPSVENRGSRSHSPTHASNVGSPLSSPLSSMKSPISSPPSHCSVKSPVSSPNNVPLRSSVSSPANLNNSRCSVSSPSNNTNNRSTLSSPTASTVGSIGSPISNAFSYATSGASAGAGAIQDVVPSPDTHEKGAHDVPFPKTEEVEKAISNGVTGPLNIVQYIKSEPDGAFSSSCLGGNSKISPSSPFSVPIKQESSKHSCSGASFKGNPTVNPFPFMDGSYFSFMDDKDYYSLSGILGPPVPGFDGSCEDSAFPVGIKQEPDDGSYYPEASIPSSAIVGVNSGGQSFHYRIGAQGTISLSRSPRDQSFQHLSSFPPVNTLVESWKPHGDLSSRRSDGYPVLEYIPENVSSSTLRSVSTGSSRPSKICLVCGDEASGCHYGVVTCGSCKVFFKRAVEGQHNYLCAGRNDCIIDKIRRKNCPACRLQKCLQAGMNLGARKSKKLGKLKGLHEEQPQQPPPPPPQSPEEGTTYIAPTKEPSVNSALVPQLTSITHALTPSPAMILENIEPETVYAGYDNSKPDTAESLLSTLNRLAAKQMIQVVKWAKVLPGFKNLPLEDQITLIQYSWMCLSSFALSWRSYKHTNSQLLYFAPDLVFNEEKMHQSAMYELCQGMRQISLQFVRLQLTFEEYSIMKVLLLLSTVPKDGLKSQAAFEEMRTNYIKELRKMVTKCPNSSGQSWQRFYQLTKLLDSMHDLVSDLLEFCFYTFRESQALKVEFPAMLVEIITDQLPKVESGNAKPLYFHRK
Summary of the method: (§1)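 Kidney cytosol from male Sprague-Dawley rats (4-8 weeks), adrenalectomized 1-2 days before, prepared in pH 7.5 phosphate buffer with DTT, sucrose and 10 mM molybdate, spun at 200000g. Incubated with competitor (0.4 nM-40 μM) and about 1 nM 3H-aldosterone for 42-48 h at 0 °C or 100-120 min at 25/26 °C. Dextran-coated charcoal separation. RBA = ratio of 50%-inhibition concentrations versus aldosterone standard (=100).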

[2] = biological target: T1, Mineralocorticoid receptor (Rattus norvegicus); assay: Relative binding affinity against mineralocorticoid receptor of rat kidney at 0 degree Centigrade; summary of the method: as §1
[3] = biological target: T1, Mineralocorticoid receptor (Rattus norvegicus); assay: Relative binding affinity against mineralocorticoid receptor of rat kidney at 25 degree centigrade; value ranges from […]-[…]%
[4] = biological target: T1, Mineralocorticoid receptor (Rattus norvegicus); assay: Aldosterone (5 ug/kg) antagonist activity for urinary Na/k at 250 ug/kg; assay type: functional; settings: Urine
Summary of the method: (§2)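 Male Slc:Wistar rats, 7 weeks old, bilaterally adrenalectomized 2 days before assay, kept on 0.45% NaCl. Sugar cubes replaced diet the next evening, with 6 mL 0.45% NaCl/100 g given ip that evening and again on assay morning. Aldosterone (5 μg/kg in sesame oil) or none given sc, test compound sc right after. Urinary Na and K measured by atomic absorption; Na/K reported as mean ± SE.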

[5] = biological target: T1, Mineralocorticoid receptor (Rattus norvegicus); assay: Relative binding affinity against mineralocorticoid receptor of rat kidney at 0 degree centigrade; value ranges from […]-[…]%
[6] = biological target: T1, Mineralocorticoid receptor (Rattus norvegicus); assay: Aldosterone (5 ug/kg) antagonist activity for urinary Na/k at 2500 ug/kg; assay type: functional; settings: Urine; summary of the method: as §2
[7] = biological target: T1, Mineralocorticoid receptor (Rattus norvegicus); assay: Aldosterone (5 ug/kg) antagonist activity for urinary Na/k at 25000 ug/kg; assay type: functional; settings: Urine; summary of the method: as §2
[8] = biological target: T2, Androgen receptor (Rattus norvegicus) (UniProt P15207); assay: Relative binding affinity against androgen receptor of rat prostate at 15 degree centigrade; N means negative, < 0.1
T2 sequence (whole entry): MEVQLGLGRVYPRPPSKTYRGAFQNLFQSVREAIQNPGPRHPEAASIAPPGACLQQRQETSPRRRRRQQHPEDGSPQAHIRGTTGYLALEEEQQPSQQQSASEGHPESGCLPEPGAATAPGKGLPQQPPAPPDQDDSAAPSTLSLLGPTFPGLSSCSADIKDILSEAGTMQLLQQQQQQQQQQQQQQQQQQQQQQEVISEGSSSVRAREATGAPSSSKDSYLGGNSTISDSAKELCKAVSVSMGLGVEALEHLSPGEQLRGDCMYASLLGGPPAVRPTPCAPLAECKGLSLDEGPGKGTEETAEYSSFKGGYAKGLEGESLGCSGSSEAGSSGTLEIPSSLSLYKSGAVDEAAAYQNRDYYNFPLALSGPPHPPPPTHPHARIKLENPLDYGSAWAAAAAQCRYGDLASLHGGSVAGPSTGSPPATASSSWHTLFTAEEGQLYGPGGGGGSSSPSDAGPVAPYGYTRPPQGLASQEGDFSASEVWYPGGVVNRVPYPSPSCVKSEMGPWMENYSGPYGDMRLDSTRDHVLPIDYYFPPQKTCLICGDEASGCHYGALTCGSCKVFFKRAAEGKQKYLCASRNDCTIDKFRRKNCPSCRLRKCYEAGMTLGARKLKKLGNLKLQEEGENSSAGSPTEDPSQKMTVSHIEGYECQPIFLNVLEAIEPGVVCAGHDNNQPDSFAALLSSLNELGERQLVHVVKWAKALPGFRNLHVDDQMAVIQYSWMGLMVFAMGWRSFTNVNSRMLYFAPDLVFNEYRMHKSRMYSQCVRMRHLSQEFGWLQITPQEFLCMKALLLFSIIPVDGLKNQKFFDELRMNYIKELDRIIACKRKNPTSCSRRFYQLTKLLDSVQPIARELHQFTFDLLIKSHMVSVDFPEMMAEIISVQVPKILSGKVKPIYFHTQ
Summary of the method: (§3)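 Ventral prostate cytosol from rats (4-5 weeks) castrated 1 day before, prepared in pH 7.5 phosphate buffer and spun 2 h at 200000g. Incubated with competitor (0.4 nM-40 μM) and 3H-DHT or 3H-methylnandrolone for 16-20 h at 0 °C or 2 h at 15 °C. Dextran-coated charcoal separation. RBA taken against DHT standard (=100); negative means RBA <0.1%.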

[9] = biological target: T1, Mineralocorticoid receptor (Rattus norvegicus); assay: Aldosterone (5 ug/kg) antagonist and agonist activity for urinary Na/k at 2.5 ug/kg; assay type: functional; settings: Urine; summary of the method: as §2
[10] = biological target: T1, Mineralocorticoid receptor (Rattus norvegicus); assay: Aldosterone (0 ug/kg) antagonist and agonist activity for urinary Na/k at 2.5 ug/kg; assay type: functional; settings: Urine; summary of the method: as §2
[11] = biological target: T2, Androgen receptor (Rattus norvegicus); assay: Relative binding affinity against androgen receptor of rat prostate at 0 degree centigrade; N means negative, < 0.1; summary of the method: as §3
[12] = biological target: T1, Mineralocorticoid receptor (Rattus norvegicus); assay: Aldosterone (5 ug/kg) antagonist and agonist activity for urinary Na/k at 0 ug/kg; assay type: functional; settings: Urine; summary of the method: as §2
[13] = biological target: T1, Mineralocorticoid receptor (Rattus norvegicus); assay: (§4) Aldosterone (0 ug/kg) antagonist and agonist activity for urinary Na/k at 0 ug/kg; assay type: functional; settings: Urine; summary of the method: as §2
[14] = biological target: T1, Mineralocorticoid receptor (Rattus norvegicus); assay: Aldosterone (0 ug/kg) antagonist and agonist activity for urinary Na/k at 25 ug/kg; assay type: functional; settings: Urine; summary of the method: as §2
[15] = biological target: T1, Mineralocorticoid receptor (Rattus norvegicus); assay: Aldosterone (5 ug/kg) antagonist and agonist activity for urinary Na/k at 25 ug/kg; assay type: functional; settings: Urine; summary of the method: as §2
[16] = biological target: T1, Mineralocorticoid receptor (Rattus norvegicus); assay: Relative binding affinity against mineralocorticoid receptor of rat kidney at 0 degree centigrade; value ranges from 44-58%; summary of the method: as §1
[17] = biological target: T1, Mineralocorticoid receptor (Rattus norvegicus); assay: Agonist activity for urinary Na/k at 2500 ug/kg; assay type: functional; settings: Urine; summary of the method: as §2
[18] = biological target: T1, Mineralocorticoid receptor (Rattus norvegicus); assay: Agonist activity for urinary Na/k at 250 ug/kg; assay type: functional; settings: Urine; summary of the method: as §2
[19] = biological target: T1, Mineralocorticoid receptor (Rattus norvegicus); assay: Aldosterone (5 ug/kg) antagonist activity for urinary Na/k at 0 ug/kg; assay type: functional; settings: Urine; summary of the method: as §2
[20] = biological target: T1, Mineralocorticoid receptor (Rattus norvegicus); assay: Agonist activity for urinary Na/k at 25000 ug/kg; assay type: functional; settings: Urine; summary of the method: as §2
[21] = biological target: T1, Mineralocorticoid receptor (Rattus norvegicus); assay: Aldosterone (0 ug/kg) antagonist and agonist activity for urinary Na/k at 2500 ug/kg; assay type: functional; settings: Urine; summary of the method: as §2
[22] = biological target: T1, Mineralocorticoid receptor (Rattus norvegicus); assay: Aldosterone (5 ug/kg) antagonist and agonist activity for urinary Na/k at 2500 ug/kg; assay type: functional; settings: Urine; summary of the method: as §2
[23] = biological target: T1, Mineralocorticoid receptor (Rattus norvegicus); assay: Aldosterone (0 ug/kg) antagonist activity for urinary Na/k at 0 ug/kg; assay type: functional; settings: Urine; summary of the method: as §2
[24] = biological target: T1, Mineralocorticoid receptor (Rattus norvegicus); assay: Aldosterone (0 ug/kg) antagonist and agonist activity for urinary Na/k at 25000 ug/kg; assay type: functional; settings: Urine; summary of the method: as §2
[25] = biological target: T1, Mineralocorticoid receptor (Rattus norvegicus); assay: as §4; assay type: functional; settings: Urine; summary of the method: as §2; remark: listed apart in the source
[26] = biological target: T1, Mineralocorticoid receptor (Rattus norvegicus); assay: Aldosterone (5 ug/kg) antagonist and agonist activity for urinary Na/k at 25000 ug/kg; assay type: functional; settings: Urine; summary of the method: as §2
[27] = biological target: T1, Mineralocorticoid receptor (Rattus norvegicus); assay: Relative binding affinity against mineralocorticoid receptor of rat kidney at 0 degree centigrade; value ranges from 36-63%; summary of the method: as §1
[28] = biological target: T1, Mineralocorticoid receptor (Rattus norvegicus); assay: Aldosterone (5 ug/kg) antagonist and agonist activity for urinary Na/k at 250 ug/kg; assay type: functional; settings: Urine; summary of the method: as §2
[29] = biological target: T1, Mineralocorticoid receptor (Rattus norvegicus); assay: Aldosterone (0 ug/kg) antagonist and agonist activity for urinary Na/k at 250 ug/kg; assay type: functional; settings: Urine; summary of the method: as §2

| RBA [1] [%] | RBA [2] [%] | RBA [11] | Activity [12] | Activity [13] | Activity [21] | Activity [22] | Compound | other results |
| --- | --- | --- | --- | --- | --- | --- | --- | --- |
| 100 | 100 | – | – | – | – | – | C[C@]12CCC(=O)C=C1CC[C@@H]1[C@@H]2[C@@H](O)C[C@]2(C=O)[C@@H](C(=O)CO)CC[C@@H]12 | – |
| 270 | 320 | inactive | 1 | 4.8 | – | – | CC12CCC(=O)C=C1CCC1C3CCC(C(=O)CO)C34COC(C4)[C@@]12F (stereo not given in full) | RBA [8]: inactive; Activity [9]: 0.7; Activity [10]: 2.8; Activity [14]: 0.3; Activity [15]: 0.1 |
| 32 | – | inactive | 0.8 | 3.5 | – | – | CC12CCC(=O)C=C1CCC1C3CCC(C(=O)CO)C34COC(C4)[C@@H]12 (stereo not given in full) | RBA [27]: 36%; Activity [28]: 1.7; Activity [29]: 1.8 |

Further lines, the compound ahead of its results:

| Compound | RBA [1] [%] | RBA [2] [%] | RBA [11] | Activity [12] | Activity [13] | Activity [21] | Activity [22] | other results |
| --- | --- | --- | --- | --- | --- | --- | --- | --- |
| CC(=O)S[C@@H]1CC2=CC(=O)CC[C@]2(C)[C@H]2CC[C@@]3(C)[C@@H](CC[C@@]34CCC(=O)O4)[C@H]12 | – | – | – | – | – | – | – | RBA [3]: 11%; Activity [4]: 0.93; RBA [5]: 2.3%; Activity [6]: 1.47; Activity [7]: 2.83 |
| CC12CCC(=O)C=C1CCC1C3CC[C@@]4(CCC(=O)O4)C34COC(C4)[C@@]12F (stereo not given in full) | 23 | – | inactive | 0.4 | 5.1 | 3.5 | 2.5 | RBA [8]: inactive; RBA [16]: 44%; Activity [17]: 2.7; Activity [18]: 3.42; Activity [4]: 1.33; Activity [19]: 0.75; Activity [20]: 1.95; Activity [6]: 2.08; Activity [7]: 2.13; Activity [23]: 4.07 |
| CC12CCC(=O)C=C1CCC1C3CC[C@@]4(CCC(=O)O4)C34COC(C4)[C@@H]12 (stereo not given in full) | 1.1 | 1.8 | – | 1.1 and 0.7 | 3.8 | 8.8 | 2.4 | Activity [24]: 3.8; Activity [25]: 7.7; Activity [26]: 2.2 |
| CC(=O)S[C@@H]1CC2=CC(=O)CCC2(C)C2C3CC4(CO3)C(CC[C@@]43CCC(=O)O3)C21 (stereo not given in full) | 0.4 | 0.1 | – | 1.1 | 7.7 | 6.4 | 1.6 | – |

Source: ChEMBL document CHEMBL1122971, “Aldosterone antagonists. 1. Synthesis and biological activities of 11 beta,18-epoxypregnane derivatives” (J Med Chem, 1985)
